pEC50: −log10 of the molar value. The source made the active and inactive calls. No cut-off for these calls is given here.

In experiment [1] the target is T1, Vitamin D3 receptor (Homo sapiens, UniProt P11473).
T1 sequence (P11473 whole entry): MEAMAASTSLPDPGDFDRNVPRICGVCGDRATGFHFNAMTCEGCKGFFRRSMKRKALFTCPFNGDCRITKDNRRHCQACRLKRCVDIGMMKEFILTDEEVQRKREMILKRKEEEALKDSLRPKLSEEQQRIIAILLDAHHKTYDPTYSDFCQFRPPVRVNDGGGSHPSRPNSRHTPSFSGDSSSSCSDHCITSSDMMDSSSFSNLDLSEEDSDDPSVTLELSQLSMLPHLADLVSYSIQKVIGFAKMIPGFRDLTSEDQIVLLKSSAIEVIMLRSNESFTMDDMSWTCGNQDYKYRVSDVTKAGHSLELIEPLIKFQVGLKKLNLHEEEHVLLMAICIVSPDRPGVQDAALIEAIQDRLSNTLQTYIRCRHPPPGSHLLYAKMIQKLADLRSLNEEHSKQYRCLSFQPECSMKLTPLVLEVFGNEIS
Briefly: Transactivation of VDR in human HaCaT cells after 24 hrs by luciferase reporter gene assay. Type of experiment: cell-based.

Experiment [2] can be described thus: Antiinflammatory activity in DBA/1 mouse splenocytes assessed as IFNgamma production at 100 nM after 2 hrs by ELISA (reference value: 731 +/- 15 pg/ml). Type of experiment: functional, Splenocyte. For orientation: An ELISA detects its analyte on a solid surface through an enzyme-linked reagent.
Experiment [3] concerns the target T1, Vitamin D3 receptor. Briefly: Transactivation of VDR in human Caco2 cells after 24 hrs by luciferase reporter gene assay. Type of experiment: cell-based, Caco-2. (Reporter assays use an easily measured gene product as a stand-in for the process of interest.)
Experiment [4] can be described thus: Upregulation of LAIR-1 expression in DBA/1 mouse splenocytes at 10^-7 M after overnight incubation by flow cytometric analysis (reference value: 973 +/- 95). Format: functional, cell-based. To be noted: Splenocyte. The method, boiled down: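 Splenocytes isolated from DBA/1 mice were cultured overnight with secosteroid at 10−7 M or vehicle control. Cells were stained with fluorochrome-labelled anti-CD4 and anti-LAIR-1 antibodies and analysed by multiparameter flow cytometry, gating on CD4 cells. At least 10 000 cells were counted per sample. Read-out is LAIR-1 mean fluorescence, given as the mean of two separate analyses ± SD.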
A general note: In flow cytometry, cells or beads pass a laser one at a time.

The target in experiment [5] is T2, 25-hydroxyvitamin D-1 alpha hydroxylase, mitochondrial (Mus musculus) (UniProt O35084).
T2 sequence (whole entry): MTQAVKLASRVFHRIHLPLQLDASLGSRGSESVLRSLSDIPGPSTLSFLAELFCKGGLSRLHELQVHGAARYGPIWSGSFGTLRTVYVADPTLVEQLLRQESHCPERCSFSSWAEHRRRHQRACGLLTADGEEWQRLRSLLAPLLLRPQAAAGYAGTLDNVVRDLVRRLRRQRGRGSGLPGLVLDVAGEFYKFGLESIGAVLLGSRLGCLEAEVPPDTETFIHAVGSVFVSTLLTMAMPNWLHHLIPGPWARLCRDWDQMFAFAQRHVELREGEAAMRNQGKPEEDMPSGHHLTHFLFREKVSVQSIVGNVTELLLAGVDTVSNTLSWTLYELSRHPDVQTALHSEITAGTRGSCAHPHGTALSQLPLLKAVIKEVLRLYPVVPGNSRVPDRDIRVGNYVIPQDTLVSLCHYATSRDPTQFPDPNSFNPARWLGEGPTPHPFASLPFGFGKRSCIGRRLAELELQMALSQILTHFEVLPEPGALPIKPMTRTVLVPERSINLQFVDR
Briefly: Substrate activity at mouse CYP27B1 assessed as 1alpha-hydroxylation by measuring ratio of Kcat to Km after 2 mins by reverse-phase HPLC analysis. In outline: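 Substrates incorporated into dioleoylphosphatidylcholine/cardiolipin vesicles over a range of concentrations and incubated 2 min. Products extracted with dichloromethane and quantified by reverse-phase C18 HPLC. Km and kcat from a Michaelis–Menten fit (±SE of fit); kcat/Km expressed per mmol/mol phospholipid.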

For experiment [6], the target named is T3, Vitamin D3 receptor (Homo sapiens) (UniProt P11473).
T3 sequence (whole entry): T1 sequence (P11473 whole entry)
Briefly: Transactivation of VDR in human HaCaT cells up to 1000 nM after 24 hrs by luciferase reporter gene assay. Type of experiment: cell-based. The method, boiled down: (§1)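 Cells were lentivirally transduced with a VDRE-luciferase reporter and selected 1 week with puromycin (1 µg/mL). Seeded at 1000 cells/well in FBS-free medium for 24 h, then treated 24 h with secosteroids in DMSO (0.1% final; 0.1% DMSO as vehicle control). Luciferase read by ONE-Glo. Triplicate per concentration; EC50 reported.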

For experiment [7], the target named is T3, Vitamin D3 receptor (Homo sapiens). Briefly: Transactivation of VDR in human Caco2 cells up to 1000 nM after 24 hrs by luciferase reporter gene assay. Format: cell-based. To be noted: Caco-2. The method, boiled down:
as §1

The pEC50 is the EC50 on a negative log10 scale, so that one unit is a factor of ten. High values mean a low EC50, low ones a high EC50. As for `C=C1/C(=C\C=C2/CCC[C@@]3(C)[C@H]2CC[C@@H]3[C@@](C)(O)CC[C@@H](O)C(C)C)C[C@@H](O)C[C@@H]1O`, the values for the pEC50 in experiment [1] and in experiment [3] were 7.19 and 7.17, respectively. For the same compound, in experiment [2], the Activity was determined as 291 pg/mL. Moreover, the Flu intensity in experiment [4] came out at 2100.

Compound `C=C1/C(=C\C=C2/CCC[C@]3(C)[C@@H]([C@H](C)CCCC(C)(C)O)CC[C@@H]23)C[C@@H](O)C[C@@H]1O` yielded a Flu intensity in experiment [4] of 1640.

Turning to `C=C1CC[C@H](O)C/C1=C/C=C1\CCC[C@@]2(C)[C@H]1CC[C@@H]2[C@@](C)(O)CC[C@@H](O)C(C)C`, the Ratio in experiment [5] was determined as 3.9 min⁻¹. For the same compound, the result in experiment [6] and in experiment [7] was inactive. Besides, in experiment [2], the Activity is 465 pg/mL. For the same compound, the Flu intensity in experiment [4] was 1910.

As for `C=C1/C(=C\C=C2/CCC[C@@]3(C)[C@H]2CC[C@@H]3[C@@](C)(O)CC[C@H](O)C(C)C)C[C@@H](O)C[C@@H]1O`, the pEC50 in experiment [1] is 6.57; in experiment [3] it was 6.68. In addition, the Activity in experiment [2] was 589 pg/mL. In addition, the Flu intensity in experiment [4] is 1820.

Regarding `C=C1CC[C@H](O)C/C1=C/C=C1\CCC[C@@]2(C)[C@H]1CC[C@@H]2[C@@](C)(O)CC[C@H](O)C(C)C`, the Ratio in experiment [5] was 0.71 min⁻¹. Moreover, the outcome in experiment [6] and in experiment [7] was inactive. In addition, the Activity in experiment [2] is 923 pg/mL. The Flu intensity in experiment [4] came to 1540.

As for `C=C1/C(=C\C=C2/CCC[C@]3(C)[C@@H]([C@H](C)OCCC(C)(C)O)CC[C@@H]23)C[C@@H](O)C[C@@H]1O` [MAXACALCITOL], the pEC50 in experiment [1] is 7.42; in experiment [3], 7.39. The Activity in experiment [2] worked out at 356 pg/mL. Moreover, in experiment [4], the Flu intensity amounted to 1510.
